This note sets out measurements from ChEMBL document CHEMBL4354843, “Structure-Based Design of a Potent and Selective Covalent Inhibitor for SRC Kinase That Targets a P-Loop Cysteine” (J Med Chem, 2020).

The target in experiment [1] is Non-receptor tyrosine-protein kinase TYK2 (Homo sapiens) (UniProt P29597). The experiment is described as follows: Binding affinity to wild-type human partial length TYK2 JH2 pseudokinase domain (G556 to D888 residues) expressed in mammalian expression system assessed as residual binding level at 1 uM by Kinomescan method relative to control.
Experiment [2] deals with Ribosomal protein S6 kinase alpha-5 (Homo sapiens) (UniProt O75582). The experiment is described as follows: Binding affinity to wild-type human partial length C-terminal RPS6KA5 kinase domain 2 (V390 to T718 residues) expressed in bacterial expression system assessed as residual binding level at 1 uM by Kinomescan method relative to control.
In experiment [3] the target is Tyrosine-protein kinase Fgr (Homo sapiens) (UniProt P09769). The experiment is described as follows: Binding affinity to wild-type human partial length FGR (L233 to T529 residues) expressed in bacterial expression system assessed as residual binding level at 1 uM by Kinomescan method relative to control. Put shortly:
(§1)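 Active-site-directed competition binding panel of 468 kinases (KinomeScan), compound at 1 μM. The read-out is kinase remaining bound, given as a percentage of the DMSO control. […]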

For experiment [4], the target named is Ephrin type-B receptor 4 (Homo sapiens) (UniProt P54760). The experiment is described as follows: Binding affinity to wild-type human partial length EPHB4 (H585 to G892 residues) expressed in bacterial expression system assessed as residual binding level at 1 uM by Kinomescan method relative to control.
The target of experiment [5] is Tyrosine-protein kinase FRK (Homo sapiens) (UniProt P42685). The experiment is described as follows: Binding affinity to wild-type human partial length FRK (A215 to F503 residues) expressed in bacterial expression system assessed as residual binding level at 1 uM by Kinomescan method relative to control. Put shortly: as §1
Sequence of Tyrosine-protein kinase FRK (Homo sapiens) (P42685 whole entry, the tested form may be a part): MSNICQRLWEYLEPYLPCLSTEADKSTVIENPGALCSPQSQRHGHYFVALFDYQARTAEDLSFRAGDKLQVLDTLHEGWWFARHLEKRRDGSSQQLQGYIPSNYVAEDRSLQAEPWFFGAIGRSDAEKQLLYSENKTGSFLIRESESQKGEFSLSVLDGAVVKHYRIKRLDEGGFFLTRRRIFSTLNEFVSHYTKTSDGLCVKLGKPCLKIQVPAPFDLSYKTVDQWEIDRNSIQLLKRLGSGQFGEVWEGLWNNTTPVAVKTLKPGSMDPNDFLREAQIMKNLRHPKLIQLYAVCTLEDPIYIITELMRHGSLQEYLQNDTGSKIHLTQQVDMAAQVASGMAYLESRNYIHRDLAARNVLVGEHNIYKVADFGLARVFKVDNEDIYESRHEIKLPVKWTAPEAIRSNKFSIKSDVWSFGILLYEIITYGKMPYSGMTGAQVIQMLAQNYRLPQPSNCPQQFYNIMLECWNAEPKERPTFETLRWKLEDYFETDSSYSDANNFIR
The target of experiment [6] is Ribosomal protein S6 kinase alpha-3 (Homo sapiens) (UniProt P51812). Put plainly: Binding affinity to wild-type human partial length C-terminal RSK2 kinase domain 2 (V402 to S715 residues) expressed in mammalian expression system assessed as residual binding level at 1 uM by Kinomescan method relative to control.
Sequence of Ribosomal protein S6 kinase alpha-3 (Homo sapiens) (P51812 whole entry, the tested form may be a part): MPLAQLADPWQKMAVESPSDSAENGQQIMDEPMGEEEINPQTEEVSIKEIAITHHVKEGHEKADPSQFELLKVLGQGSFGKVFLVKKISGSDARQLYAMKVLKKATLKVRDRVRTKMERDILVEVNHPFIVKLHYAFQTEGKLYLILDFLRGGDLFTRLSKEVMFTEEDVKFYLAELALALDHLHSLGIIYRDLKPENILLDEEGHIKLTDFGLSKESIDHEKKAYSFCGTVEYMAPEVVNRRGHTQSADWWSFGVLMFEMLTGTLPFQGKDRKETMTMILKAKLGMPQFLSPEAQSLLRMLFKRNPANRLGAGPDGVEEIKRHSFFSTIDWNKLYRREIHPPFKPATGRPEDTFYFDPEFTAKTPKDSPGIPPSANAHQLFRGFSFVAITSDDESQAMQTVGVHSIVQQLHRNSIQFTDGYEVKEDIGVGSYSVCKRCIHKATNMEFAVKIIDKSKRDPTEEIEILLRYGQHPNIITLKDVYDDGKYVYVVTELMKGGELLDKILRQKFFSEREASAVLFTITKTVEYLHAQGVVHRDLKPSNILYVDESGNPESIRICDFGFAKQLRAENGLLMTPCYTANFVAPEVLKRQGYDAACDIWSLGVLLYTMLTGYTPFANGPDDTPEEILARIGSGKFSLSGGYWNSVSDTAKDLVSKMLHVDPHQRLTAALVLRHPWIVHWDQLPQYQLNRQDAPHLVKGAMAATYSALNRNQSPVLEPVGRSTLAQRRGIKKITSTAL
The target of experiment [7] is STE20/SPS1-related proline-alanine-rich protein kinase (Homo sapiens) (UniProt Q9UEW8). The experiment is described as follows: Binding affinity to wild-type human partial length STK39 (P43 to I357 residues) expressed in mammalian expression system assessed as residual binding level at 1 uM by Kinomescan method relative to control.
Experiment [8] addresses Serine/threonine-protein kinase NLK (Homo sapiens) (UniProt Q9UBE8). Put plainly: Binding affinity to wild-type human full length NLK (M13 to E527 residues) expressed in bacterial expression system assessed as residual binding level at 1 uM by Kinomescan method relative to control. Put shortly: (§2)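 KinomeScan, an active site-directed competition binding panel of 468 kinases. The test compound was at 1 μM. The readout is remaining kinase binding as a percentage of the DMSO control. Scores above 35% were treated as weak binding and not listed.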

In experiment [9] the test system is Receptor-type tyrosine-protein kinase FLT3 (Homo sapiens), P36888 [D835V]. The experiment is described as follows: Binding affinity to human partial length FLT3 D835V mutant (V592 to Y969 residues) expressed in bacterial expression system assessed as residual binding level at 1 uM by Kinomescan method relative to control. Put shortly:
(§3)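 KinomeScan active site-directed competition binding panel (468 kinases), compound tested at 1 μM. Result expressed as remaining kinase signal versus DMSO control (percent of control).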

Experiment [10] concerns the target ALK tyrosine kinase receptor (Homo sapiens) (UniProt Q9UM73). Put plainly: Binding affinity to wild-type human partial length ALK (I1088 to E1409 residues) expressed in mammalian expression system assessed as residual binding level at 1 uM by Kinomescan method relative to control.
Experiment [11] deals with Dual specificity protein kinase CLK2 (Homo sapiens) (UniProt P49760). The experiment is described as follows: Binding affinity to wild-type human partial length CLK2 (D144 to R498 residues) expressed in bacterial expression system assessed as residual binding level at 1 uM by Kinomescan method relative to control.
The target of experiment [12] is Casein kinase I isoform gamma-1 (Homo sapiens) (UniProt Q9HCP0). Put plainly: Binding affinity to wild-type human partial length CSNK1G1 (T15 to S353 residues) expressed in bacterial expression system assessed as residual binding level at 1 uM by Kinomescan method relative to control.
Experiment [13] deals with Serine/threonine-protein kinase PLK2 (Homo sapiens) (UniProt Q9NYY3). The experiment is described as follows: Binding affinity to wild-type human partial length PLK2 (H58 to F354 residues) expressed in mammalian expression system assessed as residual binding level at 1 uM by Kinomescan method relative to control.
Experiment [14] relates to Epidermal growth factor receptor (Homo sapiens), P00533 [UNDEFINED MUTATION]. The experiment is described as follows: Binding affinity to human partial length EGFR S752-I759del mutant expressed in bacterial expression system assessed as residual binding level at 1 uM by Kinomescan method relative to control. Put shortly:
as §3

The target in experiment [15] is cAMP-dependent protein kinase catalytic subunit beta (Homo sapiens) (UniProt P22694). The experiment is described as follows: Binding affinity to wild-type human full length PKAC-beta (M1 to F351 residues) expressed in bacterial expression system assessed as residual binding level at 1 uM by Kinomescan method relative to control. The method in brief:
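Active-site-directed competition binding panel (KinomeScan) covering 468 kinases. Test agent was screened at 1 μM. The read-out is the remaining kinase signal expressed relative to a DMSO control. Scores above 35%, taken as weak binding, were not reported.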

Experiment [16] addresses Citron Rho-interacting kinase (Homo sapiens) (UniProt O14578). The experiment is described as follows: Binding affinity to wild-type human partial length CIT (M68 to E432 residues) expressed in bacterial expression system assessed as residual binding level at 1 uM by Kinomescan method relative to control.
The target of experiment [17] is Tyrosine-protein kinase ABL2 (Homo sapiens) (UniProt P42684). Put plainly: Binding affinity to wild-type human ABL2 (A248 to G542 residues) expressed in bacterial expression system assessed as residual binding level at 1 uM by Kinomescan method relative to control. The method in brief:
as §2

The target in experiment [18] is Serine/threonine-protein kinase Sgk2 (Homo sapiens) (UniProt Q9HBY8). Put plainly: Binding affinity to wild-type human partial length SGK2 (L54 to C427 residues) expressed in mammalian expression system assessed as residual binding level at 1 uM by Kinomescan method relative to control.
Sequence of Serine/threonine-protein kinase Sgk2 (Homo sapiens) (Q9HBY8 whole entry, the tested form may be a part): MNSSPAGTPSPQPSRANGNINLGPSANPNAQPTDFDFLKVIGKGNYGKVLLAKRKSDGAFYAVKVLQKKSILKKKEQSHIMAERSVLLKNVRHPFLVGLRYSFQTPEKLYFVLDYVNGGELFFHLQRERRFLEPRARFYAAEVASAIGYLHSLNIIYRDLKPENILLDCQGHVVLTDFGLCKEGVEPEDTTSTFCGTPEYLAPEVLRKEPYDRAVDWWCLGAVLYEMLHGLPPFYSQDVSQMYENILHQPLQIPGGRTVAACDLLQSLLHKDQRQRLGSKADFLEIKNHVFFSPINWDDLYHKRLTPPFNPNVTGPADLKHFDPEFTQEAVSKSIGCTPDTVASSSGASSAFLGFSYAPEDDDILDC
Experiment [19] concerns Receptor-type tyrosine-protein kinase FLT3 (Homo sapiens), P36888 [UNDEFINED MUTATION]. The experiment is described as follows: Binding affinity to human partial length FLT3 ITD/D835V double mutant expressed in bacterial expression system assessed as residual binding level at 1 uM by Kinomescan method relative to control. Put shortly: as §3
In experiment [20] the test system is Tyrosine-protein kinase ABL1 (Homo sapiens), P00519 [T315I]. Put plainly: Binding affinity to human non-phosphorylated ABL1 T315I mutant (S229 to K512 residues) expressed in mammalian expression system assessed as residual binding level at 1 uM by Kinomescan method relative to control. Put shortly:
as §3

In experiment [21] the target is Phosphorylase b kinase gamma catalytic chain, liver/testis isoform (Homo sapiens) (UniProt P15735). Put plainly: Binding affinity to wild-type human partial length PHKG2 (M1 to W300 residues) expressed in bacterial expression system assessed as residual binding level at 1 uM by Kinomescan method relative to control.

Sequence of Citron Rho-interacting kinase (Homo sapiens) (O14578 whole entry, the tested form may be a part): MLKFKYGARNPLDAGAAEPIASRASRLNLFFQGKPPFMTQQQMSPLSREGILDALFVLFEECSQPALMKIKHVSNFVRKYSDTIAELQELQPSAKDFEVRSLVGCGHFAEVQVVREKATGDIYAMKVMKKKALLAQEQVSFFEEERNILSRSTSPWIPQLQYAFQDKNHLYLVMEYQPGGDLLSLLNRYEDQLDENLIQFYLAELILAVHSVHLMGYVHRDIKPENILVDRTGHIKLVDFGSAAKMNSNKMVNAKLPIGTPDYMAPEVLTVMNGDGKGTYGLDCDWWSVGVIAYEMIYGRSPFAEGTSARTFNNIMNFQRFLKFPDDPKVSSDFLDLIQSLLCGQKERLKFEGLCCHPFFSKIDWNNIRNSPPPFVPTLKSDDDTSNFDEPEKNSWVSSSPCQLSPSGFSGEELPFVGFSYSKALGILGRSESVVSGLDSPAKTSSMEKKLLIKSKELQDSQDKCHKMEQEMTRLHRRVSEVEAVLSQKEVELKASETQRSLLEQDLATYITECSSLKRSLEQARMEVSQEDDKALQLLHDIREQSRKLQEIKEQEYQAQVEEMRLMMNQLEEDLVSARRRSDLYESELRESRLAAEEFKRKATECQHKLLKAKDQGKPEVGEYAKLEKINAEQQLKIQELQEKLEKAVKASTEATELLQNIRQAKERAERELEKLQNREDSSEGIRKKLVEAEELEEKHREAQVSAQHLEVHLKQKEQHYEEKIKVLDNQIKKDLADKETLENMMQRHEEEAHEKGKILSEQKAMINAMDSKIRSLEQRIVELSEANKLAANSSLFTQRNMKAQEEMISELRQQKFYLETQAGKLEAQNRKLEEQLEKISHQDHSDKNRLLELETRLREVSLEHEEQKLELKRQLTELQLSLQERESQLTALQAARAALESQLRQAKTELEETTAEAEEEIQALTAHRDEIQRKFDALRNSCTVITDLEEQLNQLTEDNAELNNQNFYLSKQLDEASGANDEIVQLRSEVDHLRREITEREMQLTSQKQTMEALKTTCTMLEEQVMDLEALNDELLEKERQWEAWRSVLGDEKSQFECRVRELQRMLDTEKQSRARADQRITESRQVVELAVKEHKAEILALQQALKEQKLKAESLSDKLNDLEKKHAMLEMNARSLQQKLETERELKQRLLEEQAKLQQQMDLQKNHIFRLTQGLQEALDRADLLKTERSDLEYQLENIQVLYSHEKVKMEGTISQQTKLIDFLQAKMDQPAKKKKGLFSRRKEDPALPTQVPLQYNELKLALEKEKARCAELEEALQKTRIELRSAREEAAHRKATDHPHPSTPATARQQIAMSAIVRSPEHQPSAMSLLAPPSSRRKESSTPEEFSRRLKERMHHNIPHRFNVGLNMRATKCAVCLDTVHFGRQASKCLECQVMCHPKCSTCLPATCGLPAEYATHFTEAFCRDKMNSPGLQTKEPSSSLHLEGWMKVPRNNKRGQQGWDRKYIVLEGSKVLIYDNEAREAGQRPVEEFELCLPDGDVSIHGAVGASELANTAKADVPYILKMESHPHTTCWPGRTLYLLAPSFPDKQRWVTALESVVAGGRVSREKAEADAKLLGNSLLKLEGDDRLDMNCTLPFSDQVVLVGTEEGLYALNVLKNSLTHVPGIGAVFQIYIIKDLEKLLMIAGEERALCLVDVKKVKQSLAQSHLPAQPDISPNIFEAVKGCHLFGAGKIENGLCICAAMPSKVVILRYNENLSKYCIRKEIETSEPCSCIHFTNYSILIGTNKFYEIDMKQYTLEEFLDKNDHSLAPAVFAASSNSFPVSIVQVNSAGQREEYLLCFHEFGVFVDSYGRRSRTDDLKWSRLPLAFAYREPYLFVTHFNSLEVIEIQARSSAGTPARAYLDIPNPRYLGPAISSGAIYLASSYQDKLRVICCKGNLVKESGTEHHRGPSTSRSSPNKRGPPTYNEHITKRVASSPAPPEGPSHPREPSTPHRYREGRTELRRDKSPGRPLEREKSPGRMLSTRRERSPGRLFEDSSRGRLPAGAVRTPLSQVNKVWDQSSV
Sequence of Tyrosine-protein kinase ABL2 (Homo sapiens) (P42684 whole entry, the tested form may be a part): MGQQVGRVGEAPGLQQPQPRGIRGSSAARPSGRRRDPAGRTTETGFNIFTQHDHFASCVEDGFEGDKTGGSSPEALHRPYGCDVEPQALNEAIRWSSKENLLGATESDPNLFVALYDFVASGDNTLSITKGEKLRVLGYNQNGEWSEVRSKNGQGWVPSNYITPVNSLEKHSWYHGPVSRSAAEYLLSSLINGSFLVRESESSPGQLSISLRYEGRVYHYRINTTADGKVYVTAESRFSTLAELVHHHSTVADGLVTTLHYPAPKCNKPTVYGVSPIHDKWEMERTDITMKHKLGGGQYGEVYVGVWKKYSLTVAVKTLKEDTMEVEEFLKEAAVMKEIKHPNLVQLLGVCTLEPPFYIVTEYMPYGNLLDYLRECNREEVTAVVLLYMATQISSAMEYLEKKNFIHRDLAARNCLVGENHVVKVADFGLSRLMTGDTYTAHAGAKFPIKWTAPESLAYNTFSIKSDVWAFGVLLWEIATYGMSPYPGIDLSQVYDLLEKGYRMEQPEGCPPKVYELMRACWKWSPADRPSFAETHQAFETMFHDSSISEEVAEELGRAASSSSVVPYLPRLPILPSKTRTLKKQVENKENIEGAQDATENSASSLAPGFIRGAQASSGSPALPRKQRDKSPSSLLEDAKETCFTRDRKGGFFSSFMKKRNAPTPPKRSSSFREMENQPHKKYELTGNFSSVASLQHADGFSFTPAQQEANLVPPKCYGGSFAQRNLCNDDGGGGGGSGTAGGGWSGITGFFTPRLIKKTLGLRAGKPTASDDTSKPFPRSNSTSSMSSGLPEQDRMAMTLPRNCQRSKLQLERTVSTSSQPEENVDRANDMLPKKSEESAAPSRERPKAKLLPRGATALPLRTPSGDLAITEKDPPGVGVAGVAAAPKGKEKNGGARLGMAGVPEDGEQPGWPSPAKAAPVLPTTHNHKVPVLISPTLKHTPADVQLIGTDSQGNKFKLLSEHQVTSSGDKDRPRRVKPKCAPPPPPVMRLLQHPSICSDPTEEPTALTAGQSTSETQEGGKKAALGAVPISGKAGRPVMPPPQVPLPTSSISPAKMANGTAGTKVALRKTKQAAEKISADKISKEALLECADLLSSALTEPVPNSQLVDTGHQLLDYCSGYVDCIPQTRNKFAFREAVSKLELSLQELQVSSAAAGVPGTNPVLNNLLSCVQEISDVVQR

As for `C=CC(=O)Nc1ccccc1Nc1nc(Nc2ccc(N3CCN(C)CC3)cc2)ncc1C(=O)Nc1c(C)cccc1Cl`, the Activity in [1] stood at 100%; in experiment [2], 100%; in experiment [3], 30%; in experiment [4], 100%; in experiment [5] it was 5.1%; in [6], 100%. Moreover, the Activity in experiment [7] worked out at 65%; in experiment [8], 76%; in [9], 91%; in experiment [10], 100%; in [11] it was 100%; in [12] it was 100%. Further, the Activity was found to be 100% in [13]; 92% in experiment [14]; 100% in [15]; 100% in experiment [16]; 0.35% in [17]; 100% in experiment [18]. The Activity in [19] was determined as 89%; in experiment [20], 100%; in experiment [21], 100%.
